Hits are enriched below; roughly 1.9% of the tested compounds scored in any of these assays.
LEDGF integ inh = blockers of LEDGF/p75-dependent integrase strand transfer – biochemical, TR-FRET, high throughput, primary screen; TR-FRET IN-LEDGF/p75 DNA integration, Eu/Cy5; inhibition, % at 3.7 µM; 370,000 compounds, 0.64% hits; AID 743269, 2014;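 active means inhibition above the screen-wide mean plus 3 SD, cut at about 13% in these data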;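 further: signal is the Cy5 over europium emission ratio at 671 and 618 nm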
MBD2 DNA inh = inhibitors of MBD2 binding to methylated DNA, primary screen, biochemical, TR-FRET, DNA-binding domain, human; MBD2 binding to methylated oligonucleotide; inhibition, % at 4.4 µM; 370,000 compounds, 0.31% hits; AID 686964, 2013; in the data active means inhibition above about 13%
Target sequence (Q9UBB5 whole entry, looked up, the tested form may be a part): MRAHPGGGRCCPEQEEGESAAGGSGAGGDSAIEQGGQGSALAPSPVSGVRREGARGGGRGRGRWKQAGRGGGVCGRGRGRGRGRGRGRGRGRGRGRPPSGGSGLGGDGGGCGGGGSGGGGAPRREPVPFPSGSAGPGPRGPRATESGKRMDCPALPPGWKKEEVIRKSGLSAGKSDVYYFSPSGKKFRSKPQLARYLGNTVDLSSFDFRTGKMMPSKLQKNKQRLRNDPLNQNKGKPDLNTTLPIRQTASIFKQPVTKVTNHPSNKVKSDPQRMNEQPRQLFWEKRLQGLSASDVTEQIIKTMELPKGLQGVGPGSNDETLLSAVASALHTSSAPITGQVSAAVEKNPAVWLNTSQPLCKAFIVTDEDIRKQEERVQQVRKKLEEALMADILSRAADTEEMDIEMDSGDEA
UHRF1 binding = UHRF1 methylated DNA binding inhibitors, primary screen, counter-screen for MBD2 inhibitor project, biochemical, TR-FRET, human UHRF1, single concentration. 370,000 compounds, 0.75% hits. E3 ubiquitin-protein ligase UHRF1 (Homo sapiens), Q96T88. UHRF1 binding to methylated oligo. inhibition, % at 4.4 µM. AID 687016, 2013; in the data active means inhibition above about 21%;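 further: UHRF1 SRA domain binding a hemimethylated CpG hairpin DNA probe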
TDP2 inh = human TDP2 enzyme inhibitors, primary screen, biochemical, epi absorbance, recombinant enzyme; Tyrosyl-DNA phosphodiesterase 2 (Homo sapiens), O95551; T5PNP hydrolysis, p-nitrophenol absorbance 415 nm; inhibition, % at 12.8 µM; 370,000 compounds, 0.34% hits; AID 720702, 2013;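 active means inhibition above the mean of all tested compounds plus 3 SD, set per campaign, cut at about 25% in these data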
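System – recombinant human TDP2 · Quantity – TDP2 enzyme at 120 nM final · Doses – single concentration, 12.8 µM nominal, with 1% DMSO · Incubation – 2 h at 37 °C · Measured by – epi absorbance of p-nitrophenol freed from T5PNP by hydrolysis · Read-out – % inhibition relative to enzyme-containing and enzyme-free wells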
Rin1 Abl inh = inhibitors of Rin1-Abl protein binding, primary screen, biochemical, TR-FRET; Tyrosine-protein kinase ABL1 (Homo sapiens) + Ras and Rab interactor 1 (Homo sapiens), …; inhibition, % at 7.35 µM; 360,000 compounds, 0.4% hits; AID 588664, 2011; in the data active means inhibition above about 5%, passing the limit was not always enough
A number is an active result.

Screening CCOc1ccc2ccccc2c1CNCCc1ccc(S(N)(=O)=O)cc1 returned LEDGF integ inh inactive, MBD2 DNA inh inactive, UHRF1 binding 45.1, TDP2 inh inactive and Rin1 Abl inh inactive.
For O=S(=O)(c1ccc(F)cc1)N1CCC(c2nc3ccccc3o2)CC1 the results were LEDGF integ inh inactive, MBD2 DNA inh inactive, UHRF1 binding inactive and TDP2 inh inactive.
Screening CC(C)CC1Nc2ncnc(N3CCN(c4ccccn4)CC3)c2N(Cc2ccc(Br)cc2)C1=O (configuration not stated) returned LEDGF integ inh inactive, MBD2 DNA inh inactive, UHRF1 binding inactive, TDP2 inh inactive and Rin1 Abl inh inactive.
For CC(=O)C(C(C)=O)c1c(Cl)c(O)c(O)c2c(C(=O)c3ccccc3)coc12 the results were LEDGF integ inh 51.0, MBD2 DNA inh inactive, UHRF1 binding inactive, TDP2 inh inactive and Rin1 Abl inh inactive.
`CNC(=O)c1sc(-c2ccc(Cl)cc2)nc1C` gave LEDGF integ inh inactive, MBD2 DNA inh inactive, UHRF1 binding inactive, TDP2 inh inactive and Rin1 Abl inh inactive.
For S=C(NCc1ccco1)Nc1cc(-c2ccccc2)[nH]n1 the results were LEDGF integ inh inactive, MBD2 DNA inh inactive, UHRF1 binding 28.9, TDP2 inh inactive and Rin1 Abl inh inactive.
Screening COc1cc(C(=O)Nc2cccc3ncccc23)cc(OC)c1OC returned LEDGF integ inh inactive, MBD2 DNA inh inactive, UHRF1 binding inactive, TDP2 inh inactive and Rin1 Abl inh inactive.
Cc1cc(S(=O)(=O)N2CCCOC2CNC(=O)C(=O)NCc2ccco2)ccc1F (configuration not stated) was read as LEDGF integ inh inactive, MBD2 DNA inh inactive, UHRF1 binding 56, TDP2 inh inactive and Rin1 Abl inh inactive.
Screening N=C(N)SCc1ccc(O)c([N+](=O)[O-])c1 returned LEDGF integ inh inactive, MBD2 DNA inh inactive, UHRF1 binding 38, TDP2 inh inactive and Rin1 Abl inh inactive.
For CC(C)C[C@@H]1NC(=O)[C@H]2C[C@]3(c4ccccc4)c4ccccc4N[C@H]3N2C1=O the results were LEDGF integ inh inactive, MBD2 DNA inh inactive, UHRF1 binding inactive and TDP2 inh inactive.
For CSCCC1NC(=O)N(C(C)C(=O)Nc2cc(Cl)cc(Cl)c2)C1=O (configuration not stated) the results were LEDGF integ inh inactive, MBD2 DNA inh inactive, UHRF1 binding 23.9, TDP2 inh inactive and Rin1 Abl inh inactive.
Cc1nn(CC(=O)O)c(C)c1[N+](=O)[O-] was read as LEDGF integ inh inactive, MBD2 DNA inh inactive, UHRF1 binding inactive, TDP2 inh inactive and Rin1 Abl inh inactive.
Cc1ccc(CN2CCCCC(NC(=O)c3ccc(F)c(F)c3)C2=O)cc1 (configuration not stated) was read as LEDGF integ inh inactive, MBD2 DNA inh inactive, UHRF1 binding inactive and TDP2 inh inactive.
Cc1ccc(NC(=O)c2cc(S(=O)(=O)NCC3CCCO3)ccc2F)cc1 (configuration not stated) was read as LEDGF integ inh inactive, MBD2 DNA inh inactive, UHRF1 binding 45, TDP2 inh inactive and Rin1 Abl inh inactive.
For CC(=O)Nc1c(O)c2ccccc2[nH]c1=O the results were LEDGF integ inh inactive, MBD2 DNA inh inactive, UHRF1 binding inactive, TDP2 inh inactive and Rin1 Abl inh inactive.
CC(C)[C@@H]1NC(=O)[C@H]2C[C@@]3(C)c4ccccc4N[C@H]3N2C1=O was read as LEDGF integ inh inactive, MBD2 DNA inh inactive, UHRF1 binding inactive and TDP2 inh inactive.
For CCCc1cc(-c2n[nH]c(C)c2-c2ccc(C(=O)OCC)o2)c(O)cc1O the results were LEDGF integ inh inactive, MBD2 DNA inh inactive, UHRF1 binding inactive, TDP2 inh inactive and Rin1 Abl inh inactive.
Screening O=C(Nc1ccccc1F)C1CCN(C(=O)NCc2ccccc2)CC1 returned LEDGF integ inh inactive, MBD2 DNA inh inactive, UHRF1 binding 24.3, TDP2 inh inactive and Rin1 Abl inh inactive.
Cc1ccc(S(=O)(=O)C(C#N)c2nc3ccccc3nc2N2CCCC2)cc1 (configuration not stated) was read as LEDGF integ inh inactive, MBD2 DNA inh inactive, UHRF1 binding inactive, TDP2 inh 37 and Rin1 Abl inh inactive.
`CCCc1nnc(NC(=O)CCC(=O)N2CCCCCC2)s1` gave LEDGF integ inh inactive, MBD2 DNA inh inactive, UHRF1 binding inactive, TDP2 inh inactive and Rin1 Abl inh inactive.
`CCCCCC(=O)NC1CCCCN(C)C1=O` (configuration not stated) gave LEDGF integ inh inactive, MBD2 DNA inh inactive, UHRF1 binding inactive and TDP2 inh inactive.
CCCCN(CC)CCCNC(=O)c1cc2c(-c3ccc(OC)c(OC)c3)nn(C)c2s1 was read as LEDGF integ inh inactive, MBD2 DNA inh inactive, UHRF1 binding 24, TDP2 inh inactive and Rin1 Abl inh inactive.
`C[C@@H]1CN([C@@H](C)CO)S(=O)(=O)c2ccc(Br)cc2O[C@H]1CN(C)C(=O)c1ccncc1` gave LEDGF integ inh inactive, MBD2 DNA inh inactive, UHRF1 binding inactive, TDP2 inh inactive and Rin1 Abl inh inactive.
CCN(CC)C(=O)CSc1nnc(-c2ccc(C(C)(C)C)cc2)n1-c1ccc(Cl)cc1 was read as LEDGF integ inh inactive, MBD2 DNA inh inactive, UHRF1 binding inactive and TDP2 inh inactive.
Screening O=C(NCc1ccco1)C(=O)NCC1OCCCN1S(=O)(=O)c1ccc(Cl)cc1 (configuration not stated) returned LEDGF integ inh inactive, MBD2 DNA inh inactive, UHRF1 binding inactive, TDP2 inh inactive and Rin1 Abl inh inactive.
For CCCCN1C(=O)C(CC(=O)NCc2cccc3ccccc23)CC(C(=O)N2CCOCC2)=C1C (configuration not stated) the results were LEDGF integ inh inactive, MBD2 DNA inh inactive, UHRF1 binding 22, TDP2 inh inactive and Rin1 Abl inh inactive.
COc1cc(/C=N/NC(=O)c2ccncc2)ccc1OC(C)=O was read as LEDGF integ inh inactive, MBD2 DNA inh inactive, UHRF1 binding inactive, TDP2 inh inactive and Rin1 Abl inh inactive.
`COc1ccc(C(=O)Nc2ccc3c(c2)nc(CN2CCCC2)n3C)cc1` gave LEDGF integ inh inactive, MBD2 DNA inh inactive, UHRF1 binding 34, TDP2 inh inactive and Rin1 Abl inh inactive.
`Cc1c(NC(=O)c2ccccc2)c(=O)n(-c2ccccc2)n1C` gave LEDGF integ inh inactive, MBD2 DNA inh inactive, UHRF1 binding inactive, TDP2 inh inactive and Rin1 Abl inh inactive.
O=C(CN1C(=O)CCSc2ccccc21)Nc1ccc(Cl)cc1 was read as LEDGF integ inh inactive, MBD2 DNA inh inactive, UHRF1 binding inactive and TDP2 inh inactive.
